Assay [1] concerns the target T1, Muscarinic acetylcholine receptor M2 (Homo sapiens) (UniProt P08172).
T1 sequence (whole entry): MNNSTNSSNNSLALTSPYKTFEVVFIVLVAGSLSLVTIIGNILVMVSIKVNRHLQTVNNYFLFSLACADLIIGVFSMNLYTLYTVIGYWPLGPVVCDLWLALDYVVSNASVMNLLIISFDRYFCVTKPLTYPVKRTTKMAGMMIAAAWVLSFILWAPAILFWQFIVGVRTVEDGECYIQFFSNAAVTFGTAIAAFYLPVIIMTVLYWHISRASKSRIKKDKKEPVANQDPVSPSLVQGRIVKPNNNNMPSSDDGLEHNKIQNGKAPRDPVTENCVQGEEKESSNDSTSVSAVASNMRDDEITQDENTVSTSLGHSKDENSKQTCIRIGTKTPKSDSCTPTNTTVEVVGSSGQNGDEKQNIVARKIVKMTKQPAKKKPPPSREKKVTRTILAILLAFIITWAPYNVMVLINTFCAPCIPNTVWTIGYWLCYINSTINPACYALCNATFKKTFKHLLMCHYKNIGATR
As to the kind of experiment: Binding affinity to human muscarinic M2 receptor expressed in […] cells assessed as unspecific binding at Kd incubated in dark at 22 degree C for 2 hrs in presence of atropine by FACSCalibur flow cytometric saturation binding study relative to control. It counts as cell-based. Background: A flow cytometer gives signals particle by particle.

Assay [2] addresses T2, Muscarinic acetylcholine receptor M1 (Homo sapiens, UniProt P11229).
T2 sequence (P11229 whole entry): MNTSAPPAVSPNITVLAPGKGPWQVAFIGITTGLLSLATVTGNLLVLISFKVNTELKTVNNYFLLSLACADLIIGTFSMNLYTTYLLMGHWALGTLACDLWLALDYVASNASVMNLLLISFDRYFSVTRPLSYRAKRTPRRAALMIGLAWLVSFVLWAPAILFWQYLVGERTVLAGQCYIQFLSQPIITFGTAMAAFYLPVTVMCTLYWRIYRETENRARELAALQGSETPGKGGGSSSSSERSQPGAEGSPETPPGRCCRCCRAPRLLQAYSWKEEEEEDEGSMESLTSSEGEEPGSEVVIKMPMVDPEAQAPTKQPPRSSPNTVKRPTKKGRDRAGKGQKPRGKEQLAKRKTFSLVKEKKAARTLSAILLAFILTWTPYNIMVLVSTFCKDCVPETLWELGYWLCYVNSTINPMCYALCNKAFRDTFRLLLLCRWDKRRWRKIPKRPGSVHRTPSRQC
Description: Displacement of [3H]-NMS from human muscarinic M1 receptor stably expressed in CHO-K9 cells by radioligand competitive binding assay. It counts as cell-based. The method in brief:
(§1)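 Equilibrium competition binding at live CHO-hMxR cells with [3H]NMS at M1 0.2, M2 0.2, M3 0.2, M4 0.1, M5 0.3 nM. […] Four-parameter logistic fit converted to pKi; at least three experiments in triplicate (some two).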

Assay [3] deals with T3, Muscarinic acetylcholine receptor M5 (Homo sapiens, UniProt P08912).
T3 sequence (P08912 whole entry): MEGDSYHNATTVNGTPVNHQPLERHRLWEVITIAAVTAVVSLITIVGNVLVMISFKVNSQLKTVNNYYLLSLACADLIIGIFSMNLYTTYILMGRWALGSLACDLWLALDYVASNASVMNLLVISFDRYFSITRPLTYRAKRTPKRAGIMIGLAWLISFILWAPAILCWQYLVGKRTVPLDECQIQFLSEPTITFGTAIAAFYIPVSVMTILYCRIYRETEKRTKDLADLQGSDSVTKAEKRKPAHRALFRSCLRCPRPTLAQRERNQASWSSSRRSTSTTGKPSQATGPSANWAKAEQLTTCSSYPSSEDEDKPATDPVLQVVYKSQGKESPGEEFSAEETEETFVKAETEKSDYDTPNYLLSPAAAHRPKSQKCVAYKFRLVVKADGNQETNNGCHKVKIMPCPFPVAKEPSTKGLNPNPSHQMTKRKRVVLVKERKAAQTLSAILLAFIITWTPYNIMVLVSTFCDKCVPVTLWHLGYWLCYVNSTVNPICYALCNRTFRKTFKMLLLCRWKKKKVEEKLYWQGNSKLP
Description: Displacement of [3H]-NMS from human muscarinic M5 receptor stably expressed in CHO-K9 cells by radioligand competitive binding assay. It counts as cell-based. In outline: as §1
(Loss of bound radioactivity is the signal in a displacement assay; it reports binding, not function.)

The target in assay [4] is T1, Muscarinic acetylcholine receptor M2 (Homo sapiens). Description: Binding affinity to human muscarinic M2 receptor expressed in CHO-K9 cells assessed as observed association rate constant at 22 +/- 1 degree C incubated under shaking condition in dark for 1 to 300 mins by flow cytometric saturation binding study. It counts as cell-based.
In assay [5] the target is T4, Muscarinic acetylcholine receptor M2 (Homo sapiens, UniProt P08172).
T4 sequence (P08172 whole entry): T1 sequence (whole entry)
As to the kind of experiment: Antagonist activity at human muscarinic M2 receptor expressed in HEK293 cells co-expressing HA-Galphaq/i5 assessed as inhibition of carbachol-induced IP1 accumulation at 37 degree C pre-incubated for 30 mins followed by carbachol addition and measured after 60 mins by HTRF assay. Format: functional, cell-based.

Assay [6] has as its target T4, Muscarinic acetylcholine receptor M2. As to the kind of experiment: Antagonist activity at human muscarinic M2 receptor expressed in HEK293 cells co-expressing HA-Galphaq/i5 assessed as inhibition of carbachol-induced IP1 accumulation at 22 degree C pre-incubated for 180 mins followed by carbachol addition and further incubated at 37 degree C for 90 mins by HTRF assay. Format: functional, cell-based. The method in brief: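 HEK-hM2-Gαqi5-HA cells (transient transfection) preincubated with antagonist at 22 °C for 180 min, then carbachol 0.3 μM (≈EC80) added and incubation continued at 37 °C for 90 min. Readout is inhibition of IP1 accumulation as pIC50, mean ± SEM of n independent experiments, each in duplicate.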
(TR-FRET usually uses a lanthanide donor and a delayed reading to cut background.)

For assay [7], the target named is T5, Muscarinic acetylcholine receptor M4 (Homo sapiens, UniProt P08173).
T5 sequence (P08173 whole entry): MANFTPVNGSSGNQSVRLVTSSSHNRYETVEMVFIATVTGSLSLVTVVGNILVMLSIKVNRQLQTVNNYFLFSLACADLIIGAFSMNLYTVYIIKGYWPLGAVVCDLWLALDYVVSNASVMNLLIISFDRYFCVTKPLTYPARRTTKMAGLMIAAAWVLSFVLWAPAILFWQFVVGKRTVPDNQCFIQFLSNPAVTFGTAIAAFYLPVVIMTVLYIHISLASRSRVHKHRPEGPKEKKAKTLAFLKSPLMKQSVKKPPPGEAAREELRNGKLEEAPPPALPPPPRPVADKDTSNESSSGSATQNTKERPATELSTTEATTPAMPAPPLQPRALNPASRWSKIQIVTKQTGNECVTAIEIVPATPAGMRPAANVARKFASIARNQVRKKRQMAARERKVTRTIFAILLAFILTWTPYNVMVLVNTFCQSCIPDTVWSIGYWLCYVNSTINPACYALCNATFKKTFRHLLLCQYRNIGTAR
As to the kind of experiment: Displacement of [3H]-NMS from human muscarinic M4 receptor stably expressed in CHO-K9 cells by radioligand competitive binding assay. Format: cell-based. The method in brief: as §1

For assay [8], the target named is T4, Muscarinic acetylcholine receptor M2. As to the kind of experiment: Binding affinity to human muscarinic M2 receptor expressed in CHO-K9 cells incubated in dark measured after 60 mins by Hoechst H33342 dye based confocal plate reader assay. It counts as cell-based. In outline: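 Live CHO-hMxR cells (M1 or M2) incubated with fluorescent ligand at 22 °C in the dark for 1 h, washed, then imaged at once by high-content confocal plate reader.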

Consider three compounds from ChEMBL document CHEMBL4602702, “Red-Emitting Dibenzodiazepinone Derivatives as Fluorescent Dualsteric Probes for the Muscarinic Acetylcholine M2 Receptor” (J Med Chem, 2020).

Regarding `CC1(C)C(/C=C/C=C/C=C2/N(CCCCCC(=O)NCc3cc(C(=O)NCCNC(=O)CCc4cn(CCCCC5CCN(CC(=O)N6c7ccccc7NC(=O)c7ccccc76)CC5)cn4)cc(C(=O)NCCNC(=O)CCc4cn(CCCCC5CCN(CC(=O)N6c7ccccc7NC(=O)c7ccccc76)CC5)cn4)c3)c3ccc(S(=O)(=O)O)cc3C2(C)C)=[N+](CCCCS(=O)(=O)[O-])c2ccccc21.O=C(O)C(F)(F)F.O=C(O)C(F)(F)F.O=C(O)C(F)(F)F`, in assay [1], the Activity is less than 5%. Besides, the Ki – broadly, a measure of affinity in units of concentration, obtained from inhibition or displacement – in assay [2] is 2.29 nM; in assay [3], 407 nM; in assay [7], 2.88 nM. Further, the K in assay [4] came to 0.024 min⁻¹. Also, the results for the IC50 in assay [5] and in assay [6] were 24 nM and 17.4 nM, respectively. Further, the Kd in assay [8] (read-out: Kd) is 2.9 nM; in assay [8] (read-out: pKd (converted)), 5.62 nM.
For `CC1(C)C(/C=C/C=C/C=C2/N(CCCCCC(=O)NCCN3CCN(CCCCC4CCN(CC(=O)N5c6ccccc6NC(=O)c6ccccc65)CC4)CC3)c3ccc(S(=O)(=O)O)cc3C2(C)C)=[N+](CCCCS(=O)(=O)[O-])c2ccccc21.O=C(O)C(F)(F)F.O=C(O)C(F)(F)F`, in assay [1], the Activity was determined as 10%. Moreover, the values for the Ki in assay [2], in assay [3] and in assay [7] were 2.88 nM, 135 nM and 2.14 nM, respectively. Further, the K in assay [4] came out at 0.014 min⁻¹. The IC50 (in general, the concentration that inhibits the measured activity by half) in assay [5] is 224 nM; in assay [6], 38.9 nM. Besides, the Kd was 5.3 nM in assay [8] (read-out: Kd) and 4.68 nM in assay [8] (read-out: pKd (converted)).
On to `CC1(C)C(/C=C/C=C/C=C2/N(CCCCCC(=O)NCCNC(=O)CCc3cn(CCCCC4CCN(CC(=O)N5c6ccccc6NC(=O)c6ccccc65)CC4)cn3)c3ccc(S(=O)(=O)O)cc3C2(C)C)=[N+](CCCCS(=O)(=O)[O-])c2ccccc21.O=C(O)C(F)(F)F`, for which the Activity in assay [1] is 10%. For the same compound, the Ki in assay [2] is 5.25 nM; in assay [3] it was 166 nM; in assay [7], 4.47 nM. Also, the K in assay [4] is 0.026 min⁻¹. In addition, the values for the IC50 in assay [5] and in assay [6] were 355 nM and 57.5 nM, respectively. Also, the figures for the Kd in assay [8] (read-out: Kd) and in assay [8] (read-out: pKd (converted)) were 12.6 nM and 11.5 nM, respectively.
